# Compounds with a hit are over-represented: about 3.8% of the library has one in this group of screens.
# T cell HTS = modulators of CD8 T cell-vesicle binding, primary screen, mouse 2C CD8+ T cells, flow cytometry | 2C CD8+ T cell-vesicle binding; hits give low values | response (vesicle binding), % at 7 µM | actives 0.068% (n = 330,000);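 active = response, share of CD8 T cells binding vesicles, and their 90th percentile fluorescence all below set limits, cut at about 80% in these data, passing the limit was not always enough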;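 also: values below 100% mean blocked vesicle binding to the CD8+ T cells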
#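 Assay system – 2C mouse CD8+ T cells · Also added – QL9-loaded Drosophila micro-vesicles · Timing – Cell–vesicle co-incubation 1.5 h at 37 °C, staining 20 min on ice · Signal – flow cytometry of vesicle-bound cells · Measure – percent CD8+ FL2 mean versus row control · Controls – Peptide-free naked vesicles (low) and QL9 vesicles with 0.7% DMSO vehicle (high)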
# Exocytosis inh = LAMP-1 surface exposure blockers, TALL-104 cells – cell-based, flow cytometry, MLPCN library, primary screen | actives 0.66% (n = 360,000) | AID 651702, 2012 | inhibition, % at 10 µM | TALL-104 LAMP-1 surface exposure; cells stimulated with thapsigargin and PMA;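 active = inhibition above about 55%, limit read from the data; inconclusive = no clear call, values can overlap the other calls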
# V-ATPase pHluor = regulators of yeast V-ATPase proton pumping, primary screen, pHLuorin cytosolic pH fluorescence; S. cerevisiae; response, % at 10 µM; actives 0.37% (n = 350,000); AID 504577, 2011; in the data active = response mostly above about 7.3%, no sharp cut-off; inactive = mostly below about 5.4%; also: actives read high
# rCAG RNA binder = binders of r(CAG) RNA repeats, primary screen, biochemical, fluorescence; inhibition, % at 3 µM; r(CAG) RNA repeat, TO-PRO-1 dye displacement fluorescence; actives 1.3% (n = 370,000); AID 651821, 2012;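 active = inhibition above the plate cutoff, the mean of all test compounds on that plate plus 3 SD, cut at about 35% in these data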;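 also: 0% = DMSO alone and 100% = 100 µM mitoxantrone as full dye displacement; higher means more dye released from RNA so lower well fluorescence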
# MPTP block = mitochondrial permeability transition pore inhibitors, primary screen, biochemical, isolated mouse mitochondria, absorbance. Ca2+ swelling absorbance, 30 min. inhibition, % at 10 µM. actives 1.4% (n = 360,000);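 active = inhibition of 50% or more, scaled per plate between neutral and stimulator controls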;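 also: 0% = DMSO wells given calcium and 100% = 1 mM EGTA wells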
# B2AR ag = beta2AR agonists driving receptor internalization, primary screen, cell-based, FAP fluorogen, flow cytometry; Am2.2-beta2AR cells; actives 0.43% (n = 340,000); AID 504454, 2011; Beta-2 adrenergic receptor (Homo sapiens), P07550; response, % (no concentration beside the values);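 active = response above a set limit, near 3 SD of response in nonfluorescent compounds, cut at about 42% in these data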
# Target sequence (P07550 whole entry, looked up): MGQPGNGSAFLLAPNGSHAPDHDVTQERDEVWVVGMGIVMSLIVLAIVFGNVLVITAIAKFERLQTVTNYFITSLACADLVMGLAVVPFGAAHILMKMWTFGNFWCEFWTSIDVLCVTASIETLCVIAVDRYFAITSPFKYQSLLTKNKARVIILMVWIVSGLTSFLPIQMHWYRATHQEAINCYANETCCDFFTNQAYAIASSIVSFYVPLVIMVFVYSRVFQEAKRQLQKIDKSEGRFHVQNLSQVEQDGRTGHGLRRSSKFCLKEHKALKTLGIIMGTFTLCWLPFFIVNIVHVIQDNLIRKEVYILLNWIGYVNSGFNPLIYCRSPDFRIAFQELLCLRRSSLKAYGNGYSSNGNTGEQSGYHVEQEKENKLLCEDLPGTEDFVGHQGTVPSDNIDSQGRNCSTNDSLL
# Rh123 counter = fluorescence retest of MPTP screen hits in isolated mitochondria, single concentration; AID 624504, 2012; shares compounds with MPTP block; inhibition, % at 10 µM; actives 78% (n = 5,000); membrane potential, Rhodamine 123 fluorescence; in the data active = inhibition above about 22%;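 also: 0% = DMSO vehicle and 100% = positive control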
# MPTP abs DR = mitochondrial permeability transition pore inhibitors, dose response, biochemical, absorbance, uHTS hits | shares compounds with MPTP block | isolated mitochondria swelling | IC50, µM | actives 58% (n = 780); in the data active = IC50 below about 20 µM
# MPTP cs DR = fluorescent counter-screen in isolated mitochondria, dose response, counter-screen for MPTP inhibitor project, biochemical, fluorescence, uHTS hits; AID 651564, 2012; shares compounds with MPTP block; actives 49% (n = 780); IC50, µM; isolated mitochondria counterscreen, fluorescence read-out; in the data active = IC50 below about 80 µM
# Starred values were filed as active, the others as inactive; i = inactive; ? = inconclusive; . = no result shown.
SMILES,T cell HTS,Exocytosis inh,V-ATPase pHluor,rCAG RNA binder,MPTP block,B2AR ag,Rh123 counter,others
CSc1nc(-c2ccc(Cl)cc2Cl)[nH]c(=O)c1C#N,268,0,0,43*,88*,7,89*,
COc1cc(/C=C(\C#N)c2nc3ccccc3[nH]2)ccc1OC(=O)c1ccco1,329,2,0,21,2,-5,.,
C[C@H]1C2CC(OC(=O)Nc3ccc(F)cc3)C(C2)[C@H]2CCCCN21 (some centres not stated),.,.,.,5,.,.,.,
CCN(CC)c1ccc(/C=N/NC(=O)Nc2ccccc2)cc1,328,-6,-2,-1,1,35,.,
N#CC1=C(N)N2C(=C(C#N)C13CCCCC3)SC1CCCCC12O (configuration not stated),338,0,-1,0,66*,4,72*,
COCC(=O)O[C@]1(CCN(C)CCCc2nc3ccccc3[nH]2)CCc2cc(F)ccc2[C@@H]1C(C)C,659,63*,2,1,93*,41,-13,
CCn1nc(C)cc1C(=O)n1nc(C)c(Sc2ncccn2)c1C,810,0,1,-2,69*,0,27*,
CCN(c1ccccc1)S(=O)(=O)c1cc(C(=O)Nc2ccc(F)c(F)c2)ccc1F,177,6,0,4,91*,16,81*,
N#C/C(=C\c1ccc(OCc2ccc(Cl)cc2)cc1)C(=O)Nc1cccc(C(=O)O)c1,484,-6,-1,2,2,-1,.,
COc1ccc(C(=O)O)cc1S(=O)(=O)Nc1cccc(C(F)(F)F)c1,231,1,4,2,2,-1,.,
Cc1cc2nc(C)n(CCCNC(=O)Nc3cccc4ccccc34)c2cc1C,534,-1,-1,-6,88*,-2,91*,
Cc1ccc(OCC(=O)c2cc(C)n(Cc3cccs3)c2C)c([N+](=O)[O-])n1,186,1,10,0,76*,-5,67*,
C#CCOCCOCCOCCNc1nc(N2CCN(C(=O)[C@H](CCCCN)n3cc(CN)nn3)CC2)nc(N2CCN(C(=O)[C@H](CCCN=C(N)N)n3cc(C(N)[C@H](C)CC)nn3)CC2)n1 (some centres not stated),404,-15,-2,17,84*,-5,-9,MPTP abs DR=i;MPTP cs DR=>80
CCOC(=O)c1ccc(NS(=O)(=O)c2ccc3[nH]c(=O)[nH]c3c2)cc1,343,0,8,6,1,6,.,
CCOC(=O)[C@@H]1[C@H]2COc3ccccc3[C@H]2N2C(=O)N(c3ccc(C(F)(F)F)cc3)C(=O)[C@]12C,241,0,-4,-3,95*,-1,118*,
O=C1NN(c2cccc(Br)c2)C(=O)/C1=C/c1ccc(-c2cc([N+](=O)[O-])ccc2O)o1,422,13,4,.,79*,.,-2,
CC1(C)CC(=O)N(CC(=O)N2CCN(Cc3ccc4c(c3)OCO4)CC2)c2ccccc2S1(=O)=O,.,.,.,1,.,.,.,
O=C(C1=NN[C@@H]2C(=O)N(c3cccc(F)c3)C(=O)[C@H]12)C(c1ccccc1)c1ccccc1,265,4,-1,23,2,-1,.,
Cc1nc(C(=O)Nc2ccccc2Cl)cc2c1[nH]c1ccccc12,154,2,-2,-57,55*,-5,11,MPTP abs DR=>100;MPTP cs DR=>80
O=C(CSc1nnc(Cc2cccs2)n1-c1ccccc1)Nc1ccccc1-c1ccccc1,.,.,.,3,.,.,.,
COc1ccc(NC(=S)Nc2nc(CC(=O)Nc3ccccc3OC)cs2)cc1,683,-2,0,23,75*,7,79*,
COc1ccc(-c2cc(-c3nnc(SCC(=O)NC4CCCCC4)n3N)[nH]n2)cc1,.,.,.,1,.,.,.,
COC(=O)c1cccc(Cn2ccc3ccc(-c4ccc5ccn(C(=O)c6cccc(OC)c6)c5c4)cc32)c1,.,.,.,15,.,.,.,
O=c1cc(-c2ccccc2Cl)oc2c(NS(=O)(=O)c3cc(Cl)cc(Cl)c3O)ccc(O)c12,212,-3,11,.,70*,7,6,
